# Laboratory results: ChEMBL document CHEMBL2412955, “Synthesis and antibacterial activities of N-substituted-glycinyl 1H-1,2,3-triazolyl oxazolidinones” (2013)
# Tests used:
# Format in all cases: functional
# Staphylococcus aureus [1] = assay: Antibacterial activity against Staphylococcus aureus ATCC 25923 after 18 hrs by […] in presence of human plasma; conditions: ATCC 25923, Plasma
# Summary of the method: (§1)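 To gauge plasma protein binding and/or plasma instability, MIC was determined in Mueller-Hinton broth containing 50% human plasma. Linezolid served as a reference agent. Ratio compares this MIC with the MIC obtained without plasma.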
# Staphylococcus aureus [2] = assay: Antibacterial activity against Staphylococcus aureus ATCC 25923 after 18 hrs by NCCLS agar dilution method; conditions: ATCC 25923, 18 h
# Summary of the method: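 Plain Mueller-Hinton agar, agar dilution per NCCLS, concentrations 0.12–64 µg/ml. Test agents in 80% DMSO in water, linezolid in 40% water in ethanol, vancomycin in water. Final inoculum 10^7 CFU/ml, 35 °C for 18 h. MIC = lowest concentration inhibiting visible growth.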
# Moraxella catarrhalis [3] = assay: Antibacterial activity against Moraxella catarrhalis clinical isolate 3447 after 18 hrs by NCCLS agar dilution method; conditions: clinical isolate 3447, 18 h
# Summary of the method: (§2)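 NCCLS agar dilution on Mueller-Hinton agar with 5% sheep blood added to support growth. Drug dilutions 0.12–64 µg/ml. Test agents in 80% DMSO in water, linezolid in 40% water in ethanol. Final inoculum 10^7 CFU/ml, 18 h at 35 °C. MIC read as the lowest concentration with no visible growth.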
# Moraxella catarrhalis [4] = assay: Antibacterial activity against Moraxella catarrhalis clinical isolate 2824 after 18 hrs by NCCLS agar dilution method; conditions: clinical isolate 2824, 18 h; summary of the method: as §2
# Moraxella catarrhalis [5] = assay: Antibacterial activity against Moraxella catarrhalis clinical isolate 255 after 18 hrs by NCCLS agar dilution method; conditions: clinical isolate 255, 18 h; summary of the method: as §2
# Moraxella catarrhalis [6] = assay: Antibacterial activity against Moraxella catarrhalis clinical isolate 138 after 18 hrs by NCCLS agar dilution method; conditions: clinical isolate 138, 18 h; summary of the method: as §2
# Moraxella catarrhalis [7] = assay: Antibacterial activity against Moraxella catarrhalis clinical isolate 125 after 18 hrs by NCCLS agar dilution method; conditions: clinical isolate 125, 18 h; summary of the method: as §2
# Moraxella catarrhalis [8] = assay: Antibacterial activity against Moraxella catarrhalis clinical isolate 112 after 18 hrs by NCCLS agar dilution method; conditions: clinical isolate 112, 18 h; summary of the method: as §2
# Moraxella catarrhalis [9] = assay: Antibacterial activity against Moraxella catarrhalis clinical isolate 36 after 18 hrs by NCCLS agar dilution method; conditions: clinical isolate 36, 18 h; summary of the method: as §2
# Moraxella catarrhalis [10] = assay: Antibacterial activity against Moraxella catarrhalis clinical isolate 1 after 18 hrs by NCCLS agar dilution method; conditions: clinical isolate 1, 18 h; summary of the method: as §2
# Moraxella catarrhalis [11] = assay: Antibacterial activity against Moraxella catarrhalis ATCC 8176 after 18 hrs by NCCLS agar dilution method; conditions: ATCC 8176, 18 h; summary of the method: as §2
# Streptococcus pneumoniae [12] = assay: Antibacterial activity against penicillin-resistant Streptococcus pneumoniae after 18 hrs by NCCLS agar dilution method
# Summary of the method: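 Agar dilution was run on Mueller-Hinton agar supplemented with 5% sheep blood, with drug dilutions from 0.12 to 64 µg/ml. Test compounds were dissolved in 80% DMSO in water. Final inoculum was 10^7 CFU/ml, incubated at 35 °C for 18 h. MIC was the lowest concentration preventing visible growth.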
# Haemophilus influenzae = assay: Antibacterial activity against Haemophilus influenzae ATCC 49247 after 18 hrs by NCCLS agar dilution method; conditions: ATCC 49247, 18 h; summary of the method: as §2
# Escherichia coli = assay: Antibacterial activity against Escherichia coli ATCC 25922 after 18 hrs by NCCLS agar dilution method; conditions: ATCC 25922, 18 h
# Summary of the method: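 Agar dilution per NCCLS on Mueller-Hinton agar, drug dilutions 0.12–64 µg/ml. Linezolid dissolved in 40% water in ethanol, vancomycin in water, test agents in 80% DMSO in water. Inoculum 10^7 CFU/ml (final), incubated 35 °C for 18 h. MIC is the lowest concentration preventing visible growth.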
# Enterococcus [13] = assay: Antibacterial activity against vancomycin-resistant Enterococcus after 18 hrs by NCCLS agar dilution method
# Summary of the method: (§3)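 Clinical isolates were tested by agar dilution on Mueller-Hinton agar with drug dilutions from 0.12 to 64 µg/ml. Test compounds were dissolved in 80% DMSO in water. Final inoculum was 10^7 CFU/ml, incubated at 35 °C for 18 h. MIC was the lowest concentration inhibiting visible growth.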
# Enterococcus [14] = assay: Antibacterial activity against vancomycin-susceptible Enterococcus after 18 hrs by NCCLS agar dilution method; summary of the method: as §3
# Staphylococcus [15] = assay: Antibacterial activity against methicillin-susceptible coagulase-negative Staphylococcus after 18 hrs by NCCLS agar dilution method; summary of the method: as §3
# Staphylococcus [16] = assay: Antibacterial activity against methicillin-resistant coagulase-negative Staphylococcus after 18 hrs by NCCLS agar dilution method; summary of the method: as §3
# Staphylococcus aureus [17] = assay: Antibacterial activity against methicillin-susceptible Staphylococcus aureus after 18 hrs by NCCLS agar dilution method; summary of the method: as §3
# Staphylococcus aureus [18] = assay: Antibacterial activity against methicillin-resistant Staphylococcus aureus after 18 hrs by NCCLS agar dilution method; summary of the method: as §3
# Staphylococcus aureus [19] = assay: Ratio of MIC for Staphylococcus aureus ATCC 25923 to MIC for Staphylococcus aureus ATCC 25923 in presence of human plasma; summary of the method: as §1
# Moraxella catarrhalis [20] = assay: Ratio of linezolid MIC to compound MIC for Moraxella catarrhalis ATCC 8176
# Streptococcus pneumoniae [21] = assay: Ratio of PH084 MIC to compound MIC for penicillin-resistant Streptococcus pneumoniae
# Enterococcus [22] = assay: Ratio of PH084 MIC to compound MIC for vancomycin-susceptible Enterococcus
# Staphylococcus [23] = assay: Ratio of PH084 MIC to compound MIC for methicillin-susceptible coagulase-negative Staphylococcus
# Staphylococcus aureus [24] = assay: Ratio of PH084 MIC to compound MIC for methicillin-susceptible Staphylococcus aureus
# Streptococcus pneumoniae [25] = assay: Ratio of PH027 MIC to compound MIC for penicillin-resistant Streptococcus pneumoniae
# Enterococcus [26] = assay: Ratio of PH027 MIC to compound MIC for vancomycin-susceptible Enterococcus
# Staphylococcus [27] = assay: Ratio of PH027 MIC to compound MIC for methicillin-susceptible coagulase-negative Staphylococcus
# Staphylococcus aureus [28] = assay: Ratio of PH027 MIC to compound MIC for methicillin-susceptible Staphylococcus aureus
# Streptococcus pneumoniae [29] = assay: Ratio of linezolid MIC to compound MIC for penicillin-resistant Streptococcus pneumoniae
# Enterococcus [30] = assay: Ratio of linezolid MIC to compound MIC for vancomycin-susceptible Enterococcus
# Staphylococcus [31] = assay: Ratio of linezolid MIC to compound MIC for methicillin-susceptible coagulase-negative Staphylococcus
# Staphylococcus aureus [32] = assay: Ratio of linezolid MIC to compound MIC for methicillin-susceptible Staphylococcus aureus
Compound,MIC (Staphylococcus aureus [1]),MIC (Staphylococcus aureus [2]),MIC (Moraxella catarrhalis [3]),MIC (Moraxella catarrhalis [4]),MIC (Moraxella catarrhalis [5]),MIC (Moraxella catarrhalis [6]),MIC (Moraxella catarrhalis [7]),MIC (Moraxella catarrhalis [8]),MIC (Moraxella catarrhalis [9]),MIC (Moraxella catarrhalis [10]),MIC (Moraxella catarrhalis [11]),MIC (Streptococcus pneumoniae [12]),MIC (Haemophilus influenzae),MIC (Escherichia coli),MIC (Enterococcus [13]),MIC (Enterococcus [14]),MIC (Staphylococcus [15]),MIC (Staphylococcus [16]),MIC (Staphylococcus aureus [17]),MIC (Staphylococcus aureus [18]),also measured
Cc1cn(C[C@H]2CN(c3ccc(N4CCN(C(=O)CNC(=O)c5ccccc5)CC4)c(F)c3)C(=O)O2)nn1,16 mg/L,1 mg/L,4 mg/L,4 mg/L,4 mg/L,4 mg/L,4 mg/L,4 mg/L,4 mg/L,4 mg/L,8 mg/L,2 mg/L,32 mg/L,> 64 mg/L,0.5 mg/L,0.5 mg/L,0.5 mg/L,0.5 mg/L,0.5 mg/L,0.5 mg/L,–
O=C(NCC(=O)N1CCN(c2ccc(N3C[C@H](Cn4ccnn4)OC3=O)cc2F)CC1)c1cc([N+](=O)[O-])cc([N+](=O)[O-])c1,16 mg/L,1 mg/L,0.25 mg/L,0.25 mg/L,0.25 mg/L,0.25 mg/L,0.25 mg/L,0.25 mg/L,0.25 mg/L,0.25 mg/L,0.5 mg/L,0.25 mg/L,16 mg/L,> 64 mg/L,1 mg/L,0.5 mg/L,0.5 mg/L,0.5 mg/L,0.5 mg/L,0.5 mg/L,Ratio (Staphylococcus aureus [19]): 16; Ratio (Moraxella catarrhalis [20]): 16
Cc1cn(C[C@H]2CN(c3ccc(N4CCN(C(=O)CNC(=O)c5cc([N+](=O)[O-])cc([N+](=O)[O-])c5)CC4)c(F)c3)C(=O)O2)nn1,8 mg/L,2 mg/L,0.5 mg/L,1 mg/L,0.5 mg/L,1 mg/L,0.5 mg/L,0.5 mg/L,1 mg/L,1 mg/L,1 mg/L,0.25 mg/L,> 16 mg/L,> 64 mg/L,2 mg/L,1 mg/L,1 mg/L,1 mg/L,1 mg/L,1 mg/L,Ratio (Staphylococcus aureus [19]): 4; Ratio (Moraxella catarrhalis [20]): 8
O=C(NCC(=O)N1CCN(c2ccc(N3C[C@H](Cn4ccnn4)OC3=O)cc2F)CC1)c1cccnc1,8 mg/L,2 mg/L,8 mg/L,8 mg/L,8 mg/L,8 mg/L,8 mg/L,8 mg/L,8 mg/L,8 mg/L,8 mg/L,0.25 mg/L,8 mg/L,> 64 mg/L,2 mg/L,2 mg/L,1 mg/L,1 mg/L,1 mg/L,1 mg/L,–
Cc1cn(C[C@H]2CN(c3ccc(N4CCN(C(=O)CNC(=O)c5cccnc5)CC4)c(F)c3)C(=O)O2)nn1,4 mg/L,2 mg/L,8 mg/L,8 mg/L,4 mg/L,4 mg/L,4 mg/L,4 mg/L,> 4 mg/L,> 4 mg/L,8 mg/L,0.25 mg/L,8 mg/L,> 64 mg/L,1 mg/L,1 mg/L,1 mg/L,1 mg/L,1 mg/L,1 mg/L,–
O=C(NCC(=O)N1CCN(c2ccc(N3C[C@H](Cn4ccnn4)OC3=O)cc2F)CC1)c1cccs1,8 mg/L,1 mg/L,8 mg/L,8 mg/L,8 mg/L,8 mg/L,8 mg/L,8 mg/L,8 mg/L,8 mg/L,8 mg/L,0.5 mg/L,16 mg/L,> 64 mg/L,1 mg/L,1 mg/L,0.5 mg/L,0.5 mg/L,0.5 mg/L,0.5 mg/L,–
O=C(NCC(=O)N1CCN(c2ccc(N3C[C@H](Cn4ccnn4)OC3=O)cc2F)CC1)c1ccc([N+](=O)[O-])o1,< 0.25 mg/L,< 0.25 mg/L,1 mg/L,1 mg/L,1 mg/L,1 mg/L,1 mg/L,1 mg/L,1 mg/L,1 mg/L,1 mg/L,< 0.25 mg/L,8 mg/L,> 64 mg/L,0.25 mg/L,0.25 mg/L,0.06 mg/L,0.06 mg/L,0.06 mg/L,0.06 mg/L,Ratio (Moraxella catarrhalis [20]): 8; Ratio (Streptococcus pneumoniae [21]): 4; Ratio (Enterococcus [22]): 4; Ratio (Staphylococcus [23]): 4; Ratio (Staphylococcus aureus [24]): 4; Ratio (Streptococcus pneumoniae [25]): 4; Ratio (Enterococcus [26]): 4; Ratio (Staphylococcus [27]): 4; Ratio (Staphylococcus aureus [28]): 4; Ratio (Streptococcus pneumoniae [29]): 4; Ratio (Enterococcus [30]): 4; Ratio (Staphylococcus [31]): 4; Ratio (Staphylococcus aureus [32]): 4
Cc1cn(C[C@H]2CN(c3ccc(N4CCN(C(=O)CNC(=O)c5ccc([N+](=O)[O-])o5)CC4)c(F)c3)C(=O)O2)nn1,< 0.25 mg/L,< 0.25 mg/L,1 mg/L,1 mg/L,1 mg/L,1 mg/L,1 mg/L,1 mg/L,1 mg/L,1 mg/L,0.5 mg/L,< 0.25 mg/L,2 mg/L,16 mg/L,0.5 mg/L,0.25 mg/L,0.06 mg/L,0.06 mg/L,0.06 mg/L,0.06 mg/L,Ratio (Moraxella catarrhalis [20]): 16; Ratio (Streptococcus pneumoniae [21]): 4; Ratio (Enterococcus [22]): 4; Ratio (Staphylococcus [23]): 4; Ratio (Staphylococcus aureus [24]): 4; Ratio (Streptococcus pneumoniae [25]): 4; Ratio (Enterococcus [26]): 4; Ratio (Staphylococcus [27]): 4; Ratio (Staphylococcus aureus [28]): 4; Ratio (Streptococcus pneumoniae [29]): 4; Ratio (Enterococcus [30]): 4; Ratio (Staphylococcus [31]): 4; Ratio (Staphylococcus aureus [32]): 4
